ChEMBL document CHEMBL4673199, “Potent and selective A3 adenosine receptor antagonists bearing aminoesters as heterobifunctional moieties” (RSC Med Chem, 2021)

Columns and labels:
Adenosine receptor A2a = Adenosine receptor A2a (Homo sapiens, UniProt P29274); assay: Displacement of [3H]-NECA from human A2A receptor expressed in CHO cell membrane by radioligand binding assay; type: cell membranes
Outline: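 Crude membrane fraction from transfected CHO cells, obtained by 1,000 x g then 100,000 x g centrifugation, in 50 mM Tris/HCl pH 7.4, stored at -80 °C. Radioligand at 10 nM; 100 µM R-PIA defined nonspecific binding. Ki computed with SCTFIT, mean of 3-6 replicates.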

Adenosine receptor A3 = target: T1, Adenosine receptor A3 (Homo sapiens, UniProt P0DMS8); assay: Displacement of [3H]-HEMADO from human A3 receptor expressed in CHO cell membrane by radioligand binding assay; type: cell membranes
T1 sequence (P0DMS8 whole entry): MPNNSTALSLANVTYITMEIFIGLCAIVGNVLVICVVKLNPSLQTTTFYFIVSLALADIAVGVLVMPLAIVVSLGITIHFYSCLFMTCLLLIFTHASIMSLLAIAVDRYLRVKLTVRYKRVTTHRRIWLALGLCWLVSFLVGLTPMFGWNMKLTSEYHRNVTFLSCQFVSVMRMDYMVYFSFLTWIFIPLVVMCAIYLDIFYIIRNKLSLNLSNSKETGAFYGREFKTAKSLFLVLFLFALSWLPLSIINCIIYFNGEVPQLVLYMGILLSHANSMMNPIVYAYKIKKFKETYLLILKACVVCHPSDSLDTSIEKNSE
Outline: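 Membranes from CHO cells with human receptor: low-speed spin at 1,000 x g, then crude membranes pelleted at 100,000 x g. Resuspended in 50 mM Tris/HCl, 10 mM MgCl2, 1 mM EDTA, pH 8.25, stored at -80 °C. Radioligand at 1 nM; nonspecific binding with 100 µM R-PIA. Ki by SCTFIT, mean of 3-6 replicates.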

Adenosine receptor A2b = target: T2, Adenosine receptor A2b (Homo sapiens, UniProt P29275); assay: Antagonist activity at human A2B receptor expressed in CHO cell membrane assessed as reduction in NECA-stimulated adenylyl cyclase activity in presence of [alpha32P]ATP; type: functional, cell membranes
T2 sequence (P29275 whole entry): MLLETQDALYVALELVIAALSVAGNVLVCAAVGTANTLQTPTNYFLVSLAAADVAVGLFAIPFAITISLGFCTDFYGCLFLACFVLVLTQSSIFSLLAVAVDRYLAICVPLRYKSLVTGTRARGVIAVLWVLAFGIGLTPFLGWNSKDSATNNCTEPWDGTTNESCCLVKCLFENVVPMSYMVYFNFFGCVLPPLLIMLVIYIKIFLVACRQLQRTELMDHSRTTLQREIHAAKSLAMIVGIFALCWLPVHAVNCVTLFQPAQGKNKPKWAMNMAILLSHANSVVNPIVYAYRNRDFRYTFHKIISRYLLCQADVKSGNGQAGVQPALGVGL

Adenosine receptor A1 = target: T3, Adenosine receptor A1 (Homo sapiens, UniProt P30542); assay: Displacement of [3H]CCPA from human A1 receptor expressed in CHO cell membrane by radioligand binding assay; type: cell membranes
T3 sequence (P30542 whole entry): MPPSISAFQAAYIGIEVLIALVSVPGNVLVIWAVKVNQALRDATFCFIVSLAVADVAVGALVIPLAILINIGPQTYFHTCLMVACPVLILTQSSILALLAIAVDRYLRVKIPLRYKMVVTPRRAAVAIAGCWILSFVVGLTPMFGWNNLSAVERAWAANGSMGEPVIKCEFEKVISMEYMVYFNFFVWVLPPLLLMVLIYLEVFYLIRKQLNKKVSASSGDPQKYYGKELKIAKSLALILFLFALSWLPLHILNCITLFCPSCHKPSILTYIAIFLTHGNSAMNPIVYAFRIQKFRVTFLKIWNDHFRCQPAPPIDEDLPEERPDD
Outline: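 CHO membranes prepared by 1,000 x g clearing, then 100,000 x g sedimentation, resuspended in 50 mM Tris/HCl pH 7.4 and kept at -80 °C. Labelled with 1 nM radioligand; nonspecific binding with theophylline (1 mM). Ki values from SCTFIT, mean of 3-6 replicates.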

Chain of Adenosine receptor A2a (P29274 whole entry): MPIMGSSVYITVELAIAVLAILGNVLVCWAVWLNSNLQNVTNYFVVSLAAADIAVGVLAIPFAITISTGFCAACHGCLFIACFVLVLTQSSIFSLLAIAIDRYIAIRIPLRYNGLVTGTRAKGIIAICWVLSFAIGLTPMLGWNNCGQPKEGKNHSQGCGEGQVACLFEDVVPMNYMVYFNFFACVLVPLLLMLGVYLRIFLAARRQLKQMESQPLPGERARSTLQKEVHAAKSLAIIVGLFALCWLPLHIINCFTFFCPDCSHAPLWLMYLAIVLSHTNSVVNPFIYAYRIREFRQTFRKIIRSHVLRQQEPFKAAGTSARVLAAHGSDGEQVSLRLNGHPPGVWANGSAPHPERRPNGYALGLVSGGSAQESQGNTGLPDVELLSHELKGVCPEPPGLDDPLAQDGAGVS

SMILES | Ki (Adenosine receptor A2a) | Ki (Adenosine receptor A3) | IC50 (Adenosine receptor A2b) | Ki (Adenosine receptor A1)
CCOC(=O)CCCNc1nc2nn(C)cc2c2nc(-c3ccco3)nn12 | 231 nM | 108 nM | > 10 µM | 901 nM
CCOC(=O)[C@@H](Cc1c[nH]c2ccccc12)Nc1nc2nn(C)cc2c2nc(-c3ccco3)nn12 | 889 nM | 59.7 nM | – | 1570 nM
CCOC(=O)C(CC(C)C)Nc1nc2nn(C)cc2c2nc(-c3ccco3)nn12 (racemic) | 398 nM | 0.5 nM | > 10 µM | 322 nM
CCOC(=O)C(Nc1nc2nn(C)cc2c2nc(-c3ccco3)nn12)C(C)C (racemic) | 1270 nM | 1.72 nM | > 10 µM | 591 nM
CCOC(=O)C[C@H](Nc1nc2nn(C)cc2c2nc(-c3ccco3)nn12)C(=O)OCC | 445 nM | 16.3 nM | > 10 µM | 552 nM
CCOC(=O)C(CO)Nc1nc2nn(C)cc2c2nc(-c3ccco3)nn12 (racemic) | 348 nM | 17.1 nM | – | 312 nM
COC(=O)[C@@H]1CCCN1c1nc2nn(C)cc2c2nc(-c3ccco3)nn12 | 428 nM | 113 nM | > 10 µM | 2270 nM

More lines, in order of falling Ki (Adenosine receptor A2a), values ahead:

Ki (Adenosine receptor A2a) | Ki (Adenosine receptor A3) | IC50 (Adenosine receptor A2b) | Ki (Adenosine receptor A1) | SMILES
2670 nM | 7.55 nM | > 10 µM | 919 nM | CCOC(=O)CC[C@H](Nc1nc2nn(C)cc2c2nc(-c3ccco3)nn12)C(=O)OCC
1300 nM | 24.6 nM | > 10 µM | 617 nM | CCOC(=O)[C@H](Cc1ccc(O)cc1)Nc1nc2nn(C)cc2c2nc(-c3ccco3)nn12
1300 nM | 50.6 nM | > 10 µM | 1820 nM | CCOC(=O)[C@H](Cc1ccccc1)Nc1nc2nn(C)cc2c2nc(-c3ccco3)nn12
860 nM | 0.306 nM | > 10 µM | 173 nM | CCOC(=O)C(Nc1nc2nn(C)cc2c2nc(-c3ccco3)nn12)c1ccccc1 (racemic)
820 nM | 15.5 nM | > 10 µM | 2200 nM | CCOC(=O)C(C)Nc1nc2nn(C)cc2c2nc(-c3ccco3)nn12 (racemic)
551 nM | 1.06 nM | > 10 µM | 388 nM | CCCCC(Nc1nc2nn(C)cc2c2nc(-c3ccco3)nn12)C(=O)OCC (racemic)
376 nM | 46.5 nM | > 10 µM | 882 nM | CCOC(=O)C(Nc1nc2nn(C)cc2c2nc(-c3ccco3)nn12)C(O)c1ccccc1 (racemic)
